BaF3 parental: counter-screen for JAK2V617F inhibitors: parental Ba/F3 viability inhibitors; CellTiter-Glo ATP luminescence; actives 1.1% (n = 220,000); inhibition, % at 5.6 µM;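 active = inhibition above a per-campaign cutoff, the mean inhibition of all tested compounds plus 3 SD, cut at about 27% in these data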;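 note: 0% = DMSO wells and 100% = JAK Inhibitor I control wells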
b-catenin transl: alters nuclear translocation of beta-catenin in HeLa cells | immunofluorescence imaging | nuclear translocation activity, % at 5 µM | actives 0.3% (n = 190,000) | AID 1665;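 active = nuclear translocation activity above 50% at 5 µM, with a well cell count of 50 or more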;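 note: per-cell ratio of nuclear to cytoplasmic median beta-catenin stain intensity; plate controls were DMSO negative control for no effect and GSK-3 inhibitor IX positive control for full effect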
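Test system: human HeLa cells, native beta-catenin. Compound dosing: 5 µM primary single dose, 0.1% DMSO, 0.02–20 µM confirmation series. Incubation: compound exposure 24 h at 37°C. Detection: beta-catenin immunostaining with DAPI counterstain, 20x imaging, 6 fields/well. Read-out basis: Nuclear/cytoplasmic beta-catenin signal ratio, % activation.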
Ba/F3 V617F tox: reduce viability of Ba/F3 cells dependent on JAK2V617F; actives 1.1% (n = 220,000); Ba/F3 EpoR-JAK2V617F viability, ATP luminescence; inhibition, % at 5.6 µM;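 active = inhibition above the campaign mean plus 3 SD over all tested compounds, cut at about 24% in these data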;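 note: cytokine-independent growth of Ba/F3 cells driven by EpoR plus mutant JAK2; 0% = DMSO-treated cells and 100% = JAK inhibitor I control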
IEC-6 tox: kills IEC-6 intestinal cells in KLF5 counter-screen; inhibition, % at 5 µM; IEC-6 cytotoxicity, luminescence viability; actives 0.78% (n = 290,000); in the data active = inhibition above about 22%;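 note: 0% = plate median of test compound wells and 100% = cytotoxic reference compound wells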
MT stabilizer: microtubule stabilization, imaging screen; HeLa tubulin immunostaining HCS, 24 h; share of cells brighter than vehicle mean+2SD; % tubulin-high responders, % at 10 µM; actives 0.83% (n = 200,000);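 active = plate Z-score above 3 for both tubulin-high and condensed-nucleus cell shares, with cell loss under 80%, at 10 µM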;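 note: anti alpha tubulin signal scored within the nucleus-defined area of each cell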
APP 5UTR inh: APP translation inhibition. SH-SY5Y APP 5'UTR-luciferase reporter, luminescence. inhibition, % at 2 µM. actives 0.82% (n = 190,000). AID 1285;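 active = inhibition above a set limit, derived from the sample mean plus 3 SD, cut at about 45% in these data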
The depositor's hits bear a star; / = no result shown. Rows were chosen to be rich in hits. Some 2.2% of all compounds tested hit in one or more screens of this group.

SMILES | BaF3 parental | b-catenin transl | Ba/F3 V617F tox | IEC-6 tox | MT stabilizer | APP 5UTR inh
O=C(CC1S/C(=N/N=C2CCCCCC2)NC1=O)Nc1ccc(Br)cc1F (centres undefined) | / | / | / | -7 | / | /
Cc1ccc(N2CCN(S(=O)(=O)c3ccc(Cl)s3)CC2C)cc1 (centres undefined) | / | / | / | -10 | / | /
O=C(NC1CCCCCCC1)c1cc(COc2ccc3ncccc3c2)on1 | 39* | 0 | 7 | 2 | 4 | 4
Cc1nn(C)c(C)c1CN(C)S(=O)(=O)c1ccc(F)cc1 | 4 | 4 | 0 | -4 | 4 | 19
Cn1c(O)c(N=NC(=S)Nc2ccccc2F)c2cc(S(=O)(=O)N3CCOCC3)ccc21 | 6 | 0 | 0 | -8 | 3 | 46*
C[n+]1c2n(c3ccccc31)N=C(c1ccccc1)CS2 | 68* | -2 | 91* | 4 | 7 | -2
Cc1cc(NC(=S)N(CCCN2CCN(C)CC2)Cc2ccco2)ccc1Cl | 27* | -2 | 35* | -5 | 4 | -16
COc1cc(CN2CCc3ccccc3C2)cc([N+](=O)[O-])c1O | / | / | / | -1 | / | /
Nc1cc(Cl)ccc1N1CCCC1 | 55* | -3 | 42* | -1 | 3 | -4
O=C(C1CCC1)N1CCN(c2ccc(Cl)cc2)CC1 | / | / | / | 0 | / | /
CCCCNC(=O)c1sc(=S)n2c1[nH]c(=O)c1ccccc12 | 101* | 1 | -2 | -3 | 5 | 5
O=C(O)c1cccc(-c2ccc(/C=N/NC(=O)c3cccnc3)o2)c1 | 28* | -2 | 0 | -7 | 3 | -5
Cc1ccc(-c2nc(NC(=O)c3nn(C)cc3[N+](=O)[O-])sc2C)cc1 | 81* | 1 | 77* | 16 | 55 | 95*
COc1ccc(COc2cc(-c3cccc(OC)c3)nc3ccc(NC(=O)c4ccc(OC)cc4)cc23)cc1 | 53* | / | 78* | 19 | 27 | 56*
COc1ccccc1CNc1nc(=S)[nH]c2cc(OC)c(OC)cc12 | / | / | / | -1 | / | /
COc1ccccc1C1CC(=O)NC(C)=C1C(=O)OCC1CCCO1 (centres undefined) | 0 | -2 | 5 | -1 | 2 | -12
Cc1cc2nc(/N=C(\N)NC(=O)C(C)C)nc(C)c2cc1C | 30* | 2 | 12 | 9 | / | /
Clc1ccc(-n2cc(-c3ccc(Br)cc3)[n+]3c2CCCCC3)cc1 | 60* | 1 | 55* | -3 | / | /
CC(NCc1cc(Br)ccc1OCC(N)=O)C12CC3CC(CC(C3)C1)C2 (centres undefined) | / | / | / | 5 | / | /
Cc1ccc(-c2nc(Nc3ccc(O)cc3)c3ccccc3n2)cc1 | / | / | / | 5 | / | /
Cc1ccc(Oc2c(CO)c(-c3ccccc3)nn2C)cc1 | 7 | 1 | 1 | 6 | 18* | 10
Cc1cc2ccccn2c1C(=O)c1cccc([N+](=O)[O-])c1 | 4 | 0 | 0 | 6 | 2 | -10
O=C(N/N=C/c1ccc2c(c1)OCO2)C1COc2ccccc2O1 (centres undefined) | 9 | -2 | 5 | 3 | 41* | -12
Cc1ccc(-n2c(-c3ccccc3)c[n+]3c2CCc2ccccc2-3)c(C)c1 | 81* | 0 | 100* | 27* | 3 | -27
CCCCC#Cc1ccccc1CC(=O)Nc1ccccc1 | 5 | -1 | -3 | -4 | 5 | 8
SMILES | BaF3 parental | b-catenin transl | Ba/F3 V617F tox | IEC-6 tox | MT stabilizer | APP 5UTR inh
O=C(c1ccncc1)N(Cc1cc2ccccc2[nH]c1=O)C1CCCCC1 | 29* | -2 | 40* | 8 | 3 | 12
COc1ccc2cc(-c3[nH]ncc3CN3CCCC3c3nonc3C)ccc2c1 (centres undefined) | 12 | 2 | -1 | 5 | 11* | -40
O=C(c1ccccc1)N1CCC(c2nc(-c3ccc(S(=O)(=O)N4CCOCC4)cc3)no2)CC1 | 9 | -1 | 4 | -1 | 2 | -13
CN(C)c1nc(-c2ccccc2)c2cc(Cl)ccc2n1 | / | / | / | 4 | / | /
CCCC(=O)NC(c1ccco1)c1cc(Cl)c2cccnc2c1O (centres undefined) | 4 | -3 | 7 | 5 | 7 | 4
NC(=O)CN1CCN(CCN2C(=O)c3cccc4cccc(c34)C2=O)CC1 | / | / | / | 6 | / | /
CCCCC(=O)Nc1nc2ccc(C(=O)OC)cc2s1 | 0 | 1 | 4 | 2 | 25* | -79
COc1ccc(Br)cc1/C=C/C(=O)c1ccc(NC(C)=O)cc1 | -1 | 52* | 22 | -2 | 8 | 38
COc1ccc(-n2c(-c3ccc(Br)cc3)c[n+]3c2CCC3)cc1 | 66* | 0 | 81* | -1 | 4 | 7
Cc1nc2cc(C(=O)N3c4ccccc4CC3C)ccc2s1 (centres undefined) | 8 | 47 | -1 | 19 | 26* | 5
C/C(=N/NC(=O)c1ccc2c(c1)OCO2)c1ccc(Br)s1 | -2 | -1 | -1 | -1 | 6 | -82
CC1=C(C(=O)c2ccccc2)C(c2ccc(OC(F)F)cc2)NC(=S)N1 (centres undefined) | 2 | 4 | -2 | 20 | 22* | -9
CCCCCCC(=O)c1c(C)[nH]c(C(=O)OCC)c1C | 41* | -1 | 0 | 8 | 3 | -18
Cc1ccc(CN2CCC(CNC(=O)c3ccc(NC(=O)C4=CSCCO4)cc3)CC2)cc1 | / | / | / | 5 | / | /
COC(=O)C1C(=O)C=C(Nc2ccc(F)cc2)CC1c1ccc(OC)cc1 (centres undefined) | 8 | 0 | 3 | 2 | 3 | -5
Cn1c(=O)n(C)c2cc(NS(=O)(=O)c3ccc(C(C)(C)C)cc3)ccc21 | 30* | 2 | 12 | 9 | 4 | 0
Cc1ccccc1S(=O)(=O)NC1=NCCCCC1 | 1 | 0 | -1 | -8 | 14* | -6
COc1cccc(/C=C/C(=O)NCc2ccc3c(c2)OCO3)c1 | / | / | / | 6 | / | /
COc1ccc(C(=O)N2CCc3cc4c(cc3C2C)OCCCO4)cc1 (centres undefined) | / | / | / | 13 | / | /
O=C(CCCOc1ccccc1)N1CCN(c2ccccc2)CC1 | 2 | / | 2 | 8 | 2 | -24
COc1ccc(NC(=O)C23CC4CC(C2)CC(n2cnc(Br)n2)(C4)C3)cc1Cl | 1 | / | 0 | -1 | 2 | 47*
O=C(/C=C/c1ccco1)NC(=S)Nc1cccc(-c2nc3ccccc3o2)c1 | 2 | 54* | -4 | -13 | 28* | 31
CC1=Nc2cc(C(=O)NCCCOC(C)C)ccc2Sc2ccc(C)cc21 | 71* | 38 | 74* | 84* | 12 | 95*
COc1ccc(/C=C/c2c(-c3ccc(OC)cc3)oc3cccnc23)cc1 | / | / | / | -1 | / | /
CCOc1c(OC)cccc1C1CC(=O)Nc2cc3c(cc21)OCCO3 (centres undefined) | 5 | 7 | 0 | -4 | 22* | 2
COc1cccc(CN2CCN(S(=O)(=O)c3ccc(Br)cc3)CC2)c1 | 1 | 1 | -1 | 8 | 3 | 1

Screens (PubChem)
